# Data taken from ChEMBL document CHEMBL4513216, “Probing the Open Global Health Chemical Diversity Library for Multistage-Active Starting Points for Next-Generation Antimalarials” (ACS Infect Dis, 2020).
# Experiment: Toxicity liver stage against HepG2, at 10uM
# Type: cell-based
# Set-up: test concentration 10 uM, cell line HepG2-A16-CD81EGFP
# Conditions: human, HepG2-A16-CD81EGFP cells; read-out: INHIBITION
# Method in brief: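 Uninfected HepG2-A16-CD81EGFP cells, 3 × 10^3 per well, 1536-well, plated on prespotted compound at 10 μM final, parasite-free screening media added to match infected plates; puromycin 10 μM positive, DMSO 0.5% negative; run in parallel with 48 h PbLuc assay at 37 °C, 5% CO2; viability by CellTiter-Glo luminescence, normalized to controls.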
row,Compound,cytotoxicity at 10 µM [%]
1,CC(=O)NCCC(=O)NCc1cccnc1-n1cnc2ccccc21,-14.2
2,CC(C)NC(=O)C[C@@H]1CCNC[C@@H]1Cc1cc(-c2ccccc2)on1,-0.626
3,COCCCNC(=O)NCc1cccn1Cc1ccccc1C,2.88
4,O=C1CSC(c2ccc(O)cc2)c2c(n(C3CCOCC3)[nH]c2=O)N1 (stereo not given),2.84
5,O=S(=O)(NCC(c1ccsc1)N1CCCCCC1)c1cccs1 (stereo not given),2
6,CCOCC(=O)NCC1CCN(Cc2ccsc2)CC1,11.1
7,CN(C)C(=O)c1cnn2c1OCCC2,-6.59
8,CSc1ccccc1NC(=O)C1CSc2ncc(C)c(=O)n2C1 (stereo not given),-1.31
9,CC(=O)N1CCC2(CC1)C(=O)N(c1ccc(C)nc1)CCN2CC(C)C,22.2
10,O=C(C1CC=CC1)N1CCC2(CCN(Cc3cccc(F)c3)CC2)C1,-4.48
11,O=C(C1CC1)N1CCC2(COCc3cnc(N4CCOCC4)nc32)C1 (stereo not given),5.31
12,Cc1ccc(C(=O)Oc2cc(=O)n3cccc(C)c3n2)cc1,5.62
13,Cc1cc2nc(O)c(O)nc2cc1S(=O)(=O)NC1CC1,9.43
14,Cc1nc(O)cc([C@@H]2CN(C(=O)C3CC3)C[C@H]2c2ccccc2F)n1,4.95
15,Cc1nc2c(c(NCCCN3CCOCC3)n1)CCN(C)C2,8.12
16,Cc1cc(-c2cnc(NC3CCCCC3)nc2-c2ccco2)on1,-16.4
17,O=C(c1ccco1)N1CCCC(c2cc(C(F)(F)F)n3ncnc3n2)C1 (stereo not given),-3.55
18,Cc1cc(C)c2cc(CNCc3ccco3)c3nn(C)c(=O)n3c2c1,-13.6
19,Cc1cncc(C2CCCN(Cc3ccncc3)C2)n1 (stereo not given),-9.8
20,CC(=O)Nc1nc(C2CCN(C(=O)c3cccnc3)CC2)cs1,-2.47
21,CC(C)NC(=O)N1CCC(c2nnc3n2CCNC3)CC1,10.4
22,CCc1nnsc1C(=O)NCc1nnc2n1CCC2,0.371

row,Compound,cytotoxicity at 10 µM [%]
1,COc1ccc(C(=O)N2CCOc3ccncc32)cc1,12.8
2,CCN(CC)c1ncc(Cl)c(C(=O)NC2CCC(O)CC2)n1 (stereo not given),-43.5
3,N#Cc1ccccc1CN1CCc2sccc2C1,-0.572
4,CC(C)C(CNC(=O)CCn1cncn1)N1CCc2ccccc2C1 (stereo not given),-162
5,CC(=O)N1CC(C)CN(C(=O)c2cnccn2)c2ccccc21 (stereo not given),3.82
6,N#Cc1cccc(NC(=O)N[C@H](CO)Cc2ccc(O)cc2)c1,0.597
7,CCCN(Cc1ccccc1O)C(=O)Nc1cnn(CCOC)c1,23.8
8,CC(Oc1cccc(Cl)c1)C(=O)Nc1cnn(CCN(C)C)c1 (stereo not given),-12.5
9,Cc1cc(C2NC(=O)CN2Cc2ccc(Br)cc2)cc(C)c1O (stereo not given),4.12
10,Cn1c(=O)[nH]c2cc(C(=O)OCCCn3ccccc3=O)ccc21,1.34
11,Cc1ccc(-c2cc(CNCCn3cc(C)cn3)on2)cc1,-7.22
12,CCCn1cc(NC(=O)c2ccc(S(=O)(=O)CC)cc2)ccc1=O,2.99
13,Cc1cnc(CN(C)Cc2cc3c(cc2OC(F)F)OCO3)o1,-8.78
14,Cc1cnc(CN(C)C2CCN(Cc3ccc(Cl)s3)C2)o1 (stereo not given),5.33
15,CCn1ccnc1CNCC(c1ccc(C)s1)N1CCOCC1 (stereo not given),6.41
16,COc1cccc(CN(C)C(=O)CN2CCN(c3nccs3)CC2)c1,-3.98
17,CNC(=O)CCNC(=O)Nc1cccc(Cl)c1SC(F)F,1.29
18,c1cnnc(N2CCCC(NCc3nc(-c4cccs4)no3)C2)c1 (stereo not given),15.8
19,CN(C)C(=O)Cc1nc(CN2CCCC2Cn2cncn2)cs1 (stereo not given),8.58
20,CC1CCCCN1C(=O)c1n[nH]c(=O)c2ccccc12 (stereo not given),-0.402
21,CC(CNS(C)(=O)=O)c1ccc(F)c(F)c1 (stereo not given),-4.71
22,CN(C)c1ccc(CCCNC(=O)NCC(O)c2cccs2)cc1 (stereo not given),-2.59

row,Compound,cytotoxicity at 10 µM [%]
1,CN(Cc1ccco1)C(=O)Nc1ccc(=O)n(C)c1,-43.1
2,CC(NC(=O)N(C)Cc1ccncc1)c1cn(-c2ccccc2)nn1 (stereo not given),-47.7
3,Cn1cnnc1C1CCCN(C(=O)c2cc(-c3ccccc3)on2)C1 (stereo not given),7.36
4,CC(NC(=O)Cc1cccs1)(C(N)=O)c1cccc(Cl)c1 (stereo not given),11.3
5,COC(=O)CCN(C)Cc1cc(Br)cs1,0.311
6,CC(C)(C)c1ncc(CNc2ccccc2Cn2cncn2)s1,48.7
7,CC1(C)CN(Cc2csc(CS(C)(=O)=O)n2)Cc2ccccc21,6.38
8,CC(C)n1c2ccccc2c2c1cc(C(=O)NC1CC1)n2C(=O)N(C)C,-109
9,Cn1cc(C[C@H]2[C@H](O)CCN2C(=O)c2ccsc2)cn1,-72.6
10,COc1cccc([C@H]2CN(C(=O)c3scc4c3CCCC4)C[C@@H]2N)c1,-3.45
11,CC(CCCC(C)(C)O)Nc1ccc(-c2nccn2C)nn1 (stereo not given),3.96
12,c1cnn(Cc2ccc(CN3CCC4(CCNCC4)C3)cc2)c1,-15.6
13,Cc1ccc(N2CCN(c3ccccc3C)CC2C)nn1 (stereo not given),13.2
14,O[C@@H]1CN(c2cnc3ccccc3n2)CC[C@H]1c1ccc2c(c1)OCO2,22.4
15,NCc1cc(NCC(c2ccccn2)N2CCOCC2)ncn1 (stereo not given),-47.5
16,CCOC(=O)CC(C)Nc1nc(C2CCCC2)nc2c1cnn2C (stereo not given),-43.1
17,CCc1ccc(CN(Cc2ccco2)C(C)C(C)C)nc1 (stereo not given),-13.5
18,Cc1nc(CC2CCN(Cc3ccc(CCC(C)(C)O)cc3)CC2)no1,-0.94
19,CN1CC2(CCCN(c3cc(N4CCCCC4)ncn3)C2)OC1=O (stereo not given),-39.7
20,CCCn1cc(C(=O)NCC(=O)NC2CC2)c(C)n1,-3.91
21,CCC(CC)CN1CCC(n2cc(C3CCCC3)nn2)CC1,3.92
22,Cc1nc(CCNC(=O)CC2CCN(C(C)C)CC2)sc1Cl,-194

row,Compound,cytotoxicity at 10 µM [%]
1,COCCNc1cc(-c2ccccc2C(N)=O)c2cc[nH]c2n1,-2.32
2,N[C@@H]1CC[C@H](C(=O)NCCn2cc(Cl)cn2)C1,-36.4
3,Cc1cc(C)n(CC(C)NCc2cnc3c(C)cccn23)n1 (stereo not given),1.44
4,CCc1ncc2c(n1)CN(C(=O)c1c(C)[nH]c3c1C(=O)CCC3)C2,-45.8
5,OC1(CN2CCCC2)CCCN(Cc2cnc(-c3ccco3)nc2)C1 (stereo not given),-6.84
6,NCC1CCN(c2cnn(CCCn3cccn3)c(=O)c2)CC1,-52.8
7,COC(=O)[C@H]1C[C@@H](O)CCN1S(=O)(=O)c1cc(C)c(Cl)cc1C,-0.566
8,Cc1nc(C)c(C)c(NCCSc2ccccn2)n1,-4.23
9,CN(C)C(=O)c1cc(-c2cnc(N)nc2)nc2cc(F)ccc12,2.54
10,COc1coc(CN2CCCC(CCc3ccccc3F)C2)cc1=O (stereo not given),-1.62
11,CCCS(=O)(=O)N1CCN(c2ccnc(N3CCCCC3)n2)CC1,0.805
12,CCn1ccnc1C1CCN(Cc2cccc(Cl)c2)CC1,-9.45
13,O=C(Cc1ccc(O)c(Cl)c1)N1CCCCC1CCn1cccn1 (stereo not given),-13.6
14,Cc1cc(C)n(NC(=O)c2ccc(Cl)cc2Cl)c(=O)c1,-7.05
15,CN1CCCC[C@@H]2[C@H]1[C@@H](c1ccccc1)CCN2C(=O)c1ccccc1,-4.3
16,CC(C)c1ccc(CN2CCN(C(=O)c3cc(C4CC4)[nH]n3)CC2)cc1,39.7
17,O=C(NCCCNc1ccc(C(F)(F)F)cn1)c1ccc2c(c1)OCO2,-8.51
18,CSCc1ccc(C(=O)NCCCNc2ccc(C(F)(F)F)cn2)cc1,3.84
19,O=C(CS(=O)(=O)Cc1cc(Cl)c2c(c1)OCCCO2)NCC1CC1,1.07
20,CCCC(C#N)NC(=O)c1cc(Br)c2c(c1)OCCO2 (stereo not given),-9.2
21,CCc1nc2n(n1)CC(NCc1nnc(C(C)C)o1)CC2 (stereo not given),-15.7
22,CC(=O)NCCNC(=O)CN1CCCC1c1c(C)nn(C)c1C (stereo not given),-25.1

row,Compound,cytotoxicity at 10 µM [%]
1,COc1ccc(OCC(=O)NS(=O)(=O)c2ccc(Br)s2)cc1,-0.383
2,Cc1cccc(-n2ncc(C(=O)N3CCn4c(C)nnc4C3)c2C)c1,2.14
3,CC(C)(C)c1nnc(CN2CCOC(Cn3cccn3)C2)o1 (stereo not given),-10.2
4,COc1cc(CNCc2ccc(NC(=O)NC(C)C)cc2)cc(OC)c1,0.347
5,CC(C)c1nc(CC(=O)Nc2nc(CN3CCCCCC3)cs2)cs1,6.02
6,CCN1CCC2(CC1)OCCN2C(=O)c1cc(Cl)c(OC)c(Cl)c1,9.31
7,O=C(COC[C@]12COC[C@H]1CN(C1CCC1)C2)N1CCCC1,-102
8,CC(C)c1ccc(CN2CCC3(CCCN(c4nncs4)C3)C2)cc1 (stereo not given),-1.15
9,CCOC(=O)[C@]12CCCN(Cc3cccs3)C[C@H]1CN(CC(C)C)C2,10.8
10,Cn1cc(CN2CC[C@@H]3[C@@H]2CCN3Cc2ccc3c(c2)OCO3)cn1,-3.63
11,COc1ccccc1C(=O)N1Cc2cc(C)ccc2OCC1CN(C)C (stereo not given),5.2
12,c1cnc(N2CCCC(NCc3ccc(-n4ccnc4)cc3)C2)nc1 (stereo not given),-7.55
13,c1cnc(NCc2cncc3c2CCN(Cc2ccsc2)C3)nc1,-74.4
14,COc1ccccc1CN1C[C@@H]2COC[C@]2(COCc2ccncc2)C1,-70.9
15,O=C(CC1CCCC1)N1C[C@@H]2CCN(c3cccnc3)C[C@@H]2C1,4.24
16,Fc1cnc(N2C[C@H]3CN(Cc4cccc(F)c4)C[C@H]3C2)nc1,10.4
17,CN(C)C(=O)CN1C[C@H]2CCN(Cc3ccccc3)CC[C@H]2S1(=O)=O,9.82
18,Cc1nc(CN2CCc3ncnc(-c4ccsc4)c3CC2)cs1,-79.8
19,O=C(Nc1cccnc1)C1Cc2nc(-c3ccsc3)sc2N1CC1CC1 (stereo not given),14.5
20,CC(Cc1ccccc1F)NC(=O)CCC1=NC(=C2N=CN=N2)NO1 (stereo not given),7.69
21,CCNc1ncc(CN2C[C@@H]3CC[C@H]2CN(C(=O)C2CCC2)C3)cn1,6.29
22,COc1cccc(-c2cccc(CN3C[C@H]4CC[C@@H](C3)N(C)C4=O)c2)c1,6.98
